# Assay outcomes deposited in PubChem BioAssay by several laboratories.
# APOBEC3G inh: inhibitors of human APOBEC3G DNA deaminase; recombinant A3G, ssDNA deamination FAM/TAMRA fluorescence; 330,000 compounds, 0.28% hits; inhibition, % at 20 µM; Q9HC16; AID 493012;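 active = inhibition of at least 40% at 20 µM, with no more than 30% in the related APOBEC3A deaminase screen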;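 also: plate controls were DMSO wells with A3G for no effect and wells lacking A3G enzyme for full effect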
# FN deposition inh: fibronectin deposition inhibition; AH1F fibroblasts, Alexa488-fibronectin deposition fluorescence, overnight; inhibition, % at 12.6 µM; 350,000 compounds, 0.086% hits; AID 743247;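 active = mean inhibition across replicates of 30% or more, regardless of how many single replicates reach that level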;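 also: positive control wells lacked labelled fibronectin entirely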
#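 Test system: AH1F fibroblast monolayer depositing Alexa488-labelled fibronectin into matrix. Input: 10000 cells per well. Technique: fluorescence, ex 485 nm, em 525 nm. Buffer or medium: DMEM plus 2% serum, read in PBS. Timing: 1 h cell adhesion before compound, then overnight fibronectin incubation. Compound: single dose, pinned. Read-out basis: inhibition from reduced deposited-fibronectin fluorescence.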
# ABHD5 PLIN5 PPI: blocks binding of human ABHD5 to perilipin-5. Q00G26+Q8WTS1. Split G. princeps luciferase complementation, luminescence, 4 h. inhibition, % at 4 µM. 360,000 compounds, 0.78% hits. AID 602281;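 active = inhibition above the mean inhibition across every tested compound plus 3 SD, cut at about 22% in these data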;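 also: 0% = DMSO only wells and the 100% control is not disclosed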
# A3A deaminase: human APOBEC3A DNA deaminase inhibition; P31941; recombinant A3A, FAM/TAMRA ssDNA deamination fluorescence; inhibition, % at 20 µM; 330,000 compounds, 0.41% hits;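 active = at least 40% inhibition at 20 µM here, with at most 30% in a related deaminase screen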;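 also: plate controls were A3A with DMSO for no effect and wells lacking A3A enzyme for full effect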
# Target sequence (P31941 whole entry, looked up): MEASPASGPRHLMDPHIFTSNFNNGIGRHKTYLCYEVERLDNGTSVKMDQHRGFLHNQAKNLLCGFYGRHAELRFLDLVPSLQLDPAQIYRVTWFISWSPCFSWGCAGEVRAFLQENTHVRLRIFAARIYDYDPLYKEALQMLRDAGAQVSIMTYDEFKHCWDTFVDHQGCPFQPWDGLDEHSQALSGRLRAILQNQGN
# ABHD5-PLIN5 conf: ABHD5-PLIN5 interaction inhibition, confirmed. biochemical ABHD5-PLIN5 interaction, luminescence. shares compounds with ABHD5 PLIN5 PPI. 2,200 compounds, 67% hits. AID 651612. inhibition, % at 4 µM; in the data active = inhibition above about 23%;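 also: 0% = DMSO vehicle wells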
# HNF4 counter: active in HNF4 split-luciferase counter-screen for ABHD5-PLIN5 inhibitors | shares compounds with ABHD5 PLIN5 PPI | HNF4 dimerization, luminescence, biochemical | inhibition, % at 4 µM | 2,200 compounds, 77% hits;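 active = mean inhibition across replicate wells exceeding the computed hit threshold, cut at about 13% in these data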;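 also: light from luciferase halves that rejoin when HNF4 fusion proteins dimerize; 0% = DMSO only wells and the 100% control is not given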
# Active calls of the source: *; x = not tested or not shown. The list is not random: actives were taken first. Their share in the collection is about 1.2%.
SMILES,APOBEC3G inh,FN deposition inh,ABHD5 PLIN5 PPI,A3A deaminase,ABHD5-PLIN5 conf,HNF4 counter
C#CCOCCOCCOCCNc1nc(N2CCN(C(=O)CCCCCCCCCCNC(=O)[C@@H](CCC(=O)O)n3cc(CCCCCN)nn3)CC2)nc(N2CCN(C(=O)CCCCCCCCCCNC(=O)[C@H](CO)n3cc(CCCCCN)nn3)CC2)n1,-9,x,36*,-6,9,2
CCOC(=O)c1cc2c(=O)n3cccc(C)c3nc2n(CCCOC)c1=NC(=O)c1cccnc1,-4,-3,4,1,x,x
COc1ccc(/C=C/C(=O)c2c(O)c(OC)c3occc3c2OC)cc1,x,5,49*,x,79*,65*
CCCNC(=O)N(C)C[C@H]1Oc2cc(C#Cc3ccccn3)ccc2S(=O)(=O)N([C@@H](C)CO)C[C@@H]1C,x,-3,x,x,x,x
CC1(c2ccc([N+](=O)[O-])cc2)Nc2ccccc2S1 (configuration not stated),-5,-12,35*,0,-5,-9
N#CC1C(=O)c2ccccc2C1c1ccccc1 (configuration not stated),x,38*,73*,x,8,98*
COc1ccc(CN(C)C[C@@H]2OCCCC[C@H](C)Oc3ccc(NC(=O)c4ccncc4)cc3C(=O)N([C@@H](C)CO)C[C@H]2C)cc1,x,3,x,x,x,x
Cc1noc(C)c1S(=O)(=O)N(C)C[C@@H]1Oc2ccc(NC(=O)Nc3ccc(C(F)(F)F)cc3)cc2CC(=O)N([C@H](C)CO)C[C@H]1C,x,12,x,x,x,x
COc1cc2c(cc1OC)C(C)N(CCc1ccc(Cl)cc1)CC2 (configuration not stated),0,-9,24*,1,24*,0
O=C(C1COc2ccccc2O1)N1CCCC1 (configuration not stated),-6,-1,1,-4,x,x
Cc1cccc(S(=O)(=O)N[C@H]2CC[C@H](CCNC(=O)CCN3CCCCC3)O[C@H]2CO)c1,x,-3,x,x,x,x
OCCNCC(O)Cn1c2ccccc2c2ccccc21 (configuration not stated),2,-2,-4,2,x,x
COc1cc(/C=C2\COC/C(=C\c3cc(OC)c(OC)c(OC)c3)C2=O)cc(OC)c1OC,x,-8,47*,x,101*,101*
COc1ccccc1/C=C/C(=O)c1ccc(Cl)cc1,-5,x,27*,0,69*,49*
O=S(=O)(Nc1ccc(Cl)cc1)c1ccc(N2CCOCC2)c(NC(=S)NCCN2CCOCC2)c1,35,-6,31*,1,-5,48*
Cc1nc(NC(=O)CSc2nnnn2C)sc1C,0,x,1,2,x,x
O=C1Nc2ccccc2/C1=C/c1ccccc1Cl,-3,-5,27*,-1,40*,26*
O=C(O)Cc1c[nH]c2ccc(O)cc12,-6,0,38*,-6,7,39*
O=C(O)c1cc([N+](=O)[O-])c(Sc2nc3ccccc3[nH]2)c([N+](=O)[O-])c1,-8,1,35*,-4,53*,54*
C[C@@H]1CN([C@@H](C)CO)C(=O)c2cc(NS(=O)(=O)c3ccc(Cl)cc3)ccc2O[C@@H](C)CCCCO[C@H]1CN(C)Cc1ccc(C(F)(F)F)cc1,x,-4,x,x,x,x
COc1cc(CNCCN2CCOCC2)ccc1OCc1ccc(Cl)cc1Cl,-6,x,24*,-3,12,13*
COC(=O)c1ccc2c(c1)C(C)(C)C(/C=C/c1ccc(O)cc1)=[N+]2C,17,x,71*,24,102*,101*
CCSC1(SCC)N=C(N)C2(C#N)C(c3ccc(OC)c(OC)c3OC)C12C#N (configuration not stated),-3,x,25*,-1,78*,72*
O=C(NCc1ccccn1)C1CCN(S(=O)(=O)c2ccccc2)CC1,-3,x,5,-3,x,x
Cc1ccccc1S(=O)(=O)N1CC[C@@H]2[C@@H](CO)Nc3ccc(-c4cccc(F)c4)cc3[C@@H]21,x,-14,x,x,x,x
SMILES,APOBEC3G inh,FN deposition inh,ABHD5 PLIN5 PPI,A3A deaminase,ABHD5-PLIN5 conf,HNF4 counter
COc1ccc(CN=C2NN=C(c3ccc(Cl)cc3)CS2)cc1,-5,x,-11,0,x,x
CCC(=O)c1c[nH]c(C(=O)N2CCN(c3ccccc3)CC2)c1,-3,-2,-7,0,x,x
O=S(=O)(c1cccc(F)c1)N1CC[C@H]2[C@H](CO)Nc3ccc(C#Cc4cccc(F)c4)cc3[C@H]21,x,17,x,x,x,x
O=C(C[C@H]1C[C@@H]2c3cc(NC(=O)CC4CC4)ccc3O[C@@H]2[C@H](CO)O1)NCc1cc(F)ccc1F,x,-18,x,x,x,x
CS(=O)(=O)c1ccc2nc(NC(=O)c3ccccc3)sc2c1,-7,1,-5,-1,x,x
CN1C(=O)c2cc(NC(=O)c3ccc(F)cc3)ccc2OC[C@H]2O[C@H](CC(=O)NCC3CC3)CC[C@@H]21,x,4,x,x,x,x
COC(=O)/C(=C\c1ccc(O)cc1)c1nc2ccccc2[nH]1,2,8,-4,-4,x,x
